{"source": "PubChem BioAssay", "note": "Active and inactive are the calls of the source.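 Rule for the calls: active = duplicate-averaged activation above buffer control mean plus 5 SD of those controls; inactive = the rest.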", "data": [{"test": "thallium flux activation in parental CHO cells, counter-screen for KCNQ1 potentiator project (AID 493006);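 for activation: fluorescence ratio of max minus min over baseline after K+ and Tl+ depolarization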", "conditions": "parental CHO-K1 cells, FluxOR thallium flux, at 10 µM; stronger effect = higher value", "method_in_brief": "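Assay system: parental CHO-K1 cells lacking KCNQ1, loaded with FluxOR thallium dye; timing: dye 90 min RT, compound 20 min RT; signal: kinetic thallium-flux fluorescence; repeats: duplicate wells per compound, percent values averaged; benchmarks: buffer and R-L3 controls; reagent: Potassium/thallium depolarization pulse; read-out: fluorescence change ratio scaled 0% buffer, 100% R-L3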", "values": [{"smiles": "C/C(=N\\NC(=S)Nc1cccc(C)c1)c1ccco1", "outcome": "inactive"}, {"smiles": "CC(C)(C)C(=O)NC1CC2CCCC(C1)N2C(=O)Nc1ccccc1", "note": "(stereo not drawn)", "outcome": "inactive"}, {"smiles": "Fc1ccc(-c2csc(NC(=S)Nc3ccccc3)n2)cc1", "activation": "153% (active)"}, {"smiles": "O=C(NC(=S)Nc1ccc(N2CCCCC2)cc1)c1cccs1", "activation": "158% (active)"}, {"smiles": "Cc1ccc(C)c(S(=O)(=O)NCC(=O)N2CCCC2)c1", "outcome": "inactive"}, {"smiles": "CC1CN(S(=O)(=O)c2ccc(Cl)c(C(F)(F)F)c2)CC(C)O1", "note": "(stereo not drawn)", "outcome": "inactive"}, {"smiles": "S=c1[nH]c2ccc(Cl)cc2s1", "activation": "614% (active)"}, {"smiles": "Cc1ccc(Cn2c(SCC(=O)N3CC(=O)Nc4ccccc43)nc3ccccc3c2=O)cc1", "outcome": "inactive"}, {"smiles": "COc1ccc(S(=O)(=O)NCCCN2CCOCC2)cc1F", "outcome": "inactive"}, {"smiles": "O=C(NC(=S)Nc1ccc(N2CCOCC2)c(Cl)c1)c1sc2ccccc2c1Cl", "outcome": "inactive"}, {"smiles": "Cc1cc(Cl)n2nc(C)c(-c3ccc(Cl)cc3)c2n1", "activation": "216% (active)"}, {"smiles": "O=C(NC(=S)Nc1ccccc1N1CCCCC1)c1cccs1", "activation": "212% (active)"}, {"smiles": "Cc1ccc(C)c(NC(=S)NNC(=O)c2csc3c2CCC(C)C3)c1", "note": "(stereo not drawn)", "activation": "242% (active)"}, {"smiles": "Oc1c(N=NC(=S)Nc2ccccc2F)c2ccccc2n1Cc1ccccc1F", "activation": "142% (active)"}, {"smiles": "S=c1[nH]cnc2scc(-c3ccccc3)c12", "activation": "192% (active)"}, {"smiles": "CCc1nnc(SCC(=O)Nc2nnc(C)s2)n1CC1CCCO1", "note": "(stereo not drawn)", "activation": "278% (active)"}, {"smiles": "C=CCn1c(O)c(N=NC(=S)Nc2ccccc2C)c2cc(S(=O)(=O)N3CCOCC3)ccc21", "activation": "218% (active)"}, {"smiles": "CC(Oc1ccc(Br)cc1)c1nc2c3ccccc3nc(=S)n2[nH]1", "note": "(stereo not drawn)", "activation": "227% (active)"}]}]}
